Experimental data from ChEMBL document CHEMBL6078633, “Covalent Inhibitors of S100A4 Block the Formation of a Pro-Metastasis Non-Muscle Myosin 2A Complex” (J Med Chem, 2024).
Active and inactive are the calls of the source. The calls are words filed in the database; no cut-off is given here.

What was measured:
Protein S100-A4 = Protein S100-A4 (Homo sapiens, UniProt P26447); assay: Inhibition of S100A4 (unknown origin) in presence of GSH by HTRF analysis
[1] = Inhibition of S100A4-NMII interaction (unknown origin) by HTRF analysis; parameters: species or system Homo sapiens
Outline: (§1)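 TR-FRET peptide-displacement assays run in parallel: S100A4 with MPN (NMII-mimicking) peptide, and S100A11 with AnII-mimicking peptide, both with 1 mM calcium. IC50 fitted from percentage inhibition against solvent controls.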

Homo sapiens = species: Homo sapiens; assay: Inhibition of S100A11-AN2 interaction (unknown origin) by HTRF analysis
Outline: as §1, with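 “calcium. Duplicate dose-response in two independent experiments; top concentration 100 μM or 48.75 μM depending on series.” for “calcium.”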

HEK293 [2] = assay: Inhibition of C-terminal halo-tagged S100A4 C81S mutant-nanoluc-fused NMII interaction (unknown origin) expressed in HEK293 cells using nano-glo as substrate incubated for 24 hrs by Nano-bret assay relative to control; type: cell-based; settings: Homo sapiens, dose or concentration not given here
Outline: (§2)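 S100A4 wild-type or C81S construct co-expressed with NMII fusion in HEK293 cells, run in parallel. Inhibitors given at a single 30 μM for 24 h with HaloTag 618 ligand in phenol-red-free 4% serum medium. NanoGlo substrate added. Background-corrected 618/460 nm BRET ratio compared with DMSO-treated cells.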

HeLa = assay: Inhibition of cell migration in human HeLa cells assessed as reduction in wound healing at 8 uM incubated for 36 hrs by incucyte live-cell imager; type: functional, cell-based
Outline: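 HeLa or A549 cells seeded in collagen-coated 96-well plates to near confluency. Monolayer scratched, then medium replaced with medium containing various inhibitor concentrations. Plates imaged every 2 h for 36 h in an Incucyte. Wound area measured with an image-analysis wound healing tool.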

HEK293 [3] = assay: Inhibition of wild type C-terminal halo-tagged S100A4-nanoluc-fused NMII interaction (unknown origin) expressed in HEK293 cells using nano-glo as substrate incubated for 24 hrs by Nano-bret assay; type: cell-based; settings: Homo sapiens
HEK293 [4] = assay: Inhibition of C-terminal halo-tagged S100A4 C81S mutant-nanoluc-fused NMII interaction (unknown origin) expressed in HEK293 cells using nano-glo as substrate incubated for 24 hrs by Nano-bret assay; type: cell-based; settings: Homo sapiens; outline: as §2
[5] = Aqueous solubility of compound in PBS buffer at pH 7.4; type: physicochemical
Outline: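 Aqueous solubility measured in PBS pH 7.4 by an outside contract laboratory.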

[6] = Permeability of compound in MDCK-MDR1 cells; type: ADME, cell-based, Canis lupus familiaris; settings: dog
Outline: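 Permeability and P-gp efflux measured by transit across MDCK-MDR1 cell monolayers by an outside contract laboratory.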

Sequence of Protein S100-A4 (P26447 whole entry): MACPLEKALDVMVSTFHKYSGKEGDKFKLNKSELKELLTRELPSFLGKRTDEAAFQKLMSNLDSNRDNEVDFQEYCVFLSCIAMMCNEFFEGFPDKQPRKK

For `Cc1ccc(S(=O)(=O)/C=C/C#N)cc1`, the IC50 (Protein S100-A4) was over 20000 nM.

In the case of `O=C1Nc2ccccc2C1NC(=O)[C@H]1C[C@H](c2ccccc2)CN1C(=O)CCl` (some centres not stated), the IC50 [1] is reported as under 1000 nM and the inhibition (Homo sapiens) is reported as “inactive”.

In the case of `O=C(Nc1cccc(Cl)c1)[C@H]1C[C@H](c2ccccc2)CN1C(=O)CCl`, the IC50 [1] is reported as 2900 nM, the inhibition (HEK293 [2]) is reported as under 60% and the inhibition (HeLa) is reported as “Active”. The inhibition (HEK293 [3]) was “Active”, the IC50 (Protein S100-A4) was 4620 nM and the inhibition (HEK293 [4]) was “Active”.

In the case of `N#CCc1ccc(NC(=O)[C@H]2C[C@H](c3ccccc3)CN2C(=O)CCl)cc1`, the IC50 [1] is reported as under 1000 nM and the inhibition (Homo sapiens) is reported as “inactive”.

With `CN1CCCC(NC(=O)[C@H]2C[C@H](c3ccccc3)CN2C(=O)CCl)C1=O` (some centres not stated) the IC50 [1] was under 1000 nM and the inhibition (Homo sapiens) was “inactive”.

In the case of `COc1cccc(N2CC(NC(=O)[C@H]3C[C@H](c4ccccc4)CN3C(=O)CCl)CC2=O)c1` (some centres not stated), the IC50 [1] is reported as under 1000 nM and the inhibition (Homo sapiens) is reported as “inactive”.

With `O=C(NC1CCCc2ccccc21)[C@H]1C[C@H](c2ccccc2)CN1C(=O)CCl` (some centres not stated) the solubility [5] was “soluble”, the permeability [6] was “Permeable” and the inhibition (HEK293 [2]) was under 60%. The inhibition (HeLa) was “Active”, the inhibition (HEK293 [3]) was “Active” and the inhibition (Homo sapiens) was “inactive”. The inhibition (HEK293 [4]) was “Active”.
